Experimental data as given in ChEMBL document CHEMBL3853361 (ACS Med Chem Lett, 2016).
One block for each compound: values may come before it. Active and inactive are the calls of the source. The calls are words filed in the database; no cut-off is given here.

Tests used:
[1] = Half life of the compound in DMSO at 200 uM measured after irradiation of 1130 W/m2 W/m2 UV-light for 5 mins by HPLC analysis; type: physicochemical; conditions: DMSO solution under UV irradiation
[2] = Half life of the compound in DPBS at 200 uM measured after irradiation of 1130 W/m2 UV-light for 15 mins by HPLC analysis; type: physicochemical; conditions: DPBS solution under UV irradiation
[3] = Photostability of the compound in DMSO at 200 uM measured after irradiation of 226 W/m2 UV-light for 5 mins by HPLC analysis; type: physicochemical
[4] = Half life of the compound in DMSO at 200 uM measured after irradiation of 1130 W/m2 UV-light for 15 mins by HPLC analysis; type: physicochemical; conditions: DMSO solution under UV irradiation
[5] = Drug metabolism in human SK-MEL-28 cells assessed as photo-induced N-(5-amino-2-tert-butyl)-11-fluorbenzol[f]thiazol-[4,5-h]-quinazolin-10-yl)-2,6-difluorbenzolsulfonamide formation at 100 uM followed by UV-light irradiation by DAPI-staining based fluorescence microscopic analysis; type: ADME, cell-based; conditions: sk-mel-28, 100 µM
Outline: (§1)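 Fluorescence microscopy of SKMEL28 cells seeded in wells. Cells incubated with parent drug, then exposed to rising doses of 365 nm UV; green autofluorescence of the photoproduct imaged at 10× per well. Nuclei counterstained with 1 µg/mL DAPI. Controls: cells without compound given the highest UV dose.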

[6] = Stability of the compound in DMEM assessed as thermal decomposition at 200 uM incubated in dark for 1 day by HPLC analysis; type: physicochemical; conditions: 24 h
[7] = Photostability of the compound in DMEM at 200 and 1100 uM measured after daylight exposure for 1 day by HPLC analysis; type: physicochemical; conditions: 24 h
[8] = Photostability of the compound in DMSO at 200 uM measured after daylight exposure for 1 day by HPLC analysis; type: physicochemical; conditions: 24 h
SK-MEL-28 [9] = assay: Growth inhibition of human SK-MEL-28 cells harboring BRAF V600E mutant preincubated for 1 hr followed by irradiation of 1.13 kW/m2 UV-light for 5 mins measured after 48 hrs resazurin assay; type: functional, cell-based
Outline: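 SKMEL28 cells incubated 1 h with compound, then irradiated at 365 nm (1.13 kW/m2) for 5 min; growth measured 48 h after compound addition. GI50, TGI and LC50 taken from dose–response curves; n = 4, standard deviation shown.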

[10] = Stability of the compound in DMSO assessed as thermal decomposition at 200 uM incubated in dark for 1 day by HPLC analysis; type: physicochemical; conditions: 24 h
SK-MEL-28 [11] = assay: Cytostatic activity in human SK-MEL-28 cells harboring BRAF V600E mutant at 1 and 30 uM measured after 48 hrs resazurin assay; type: functional, cell-based
SK-MEL-28 [12] = assay: Growth inhibition of human SK-MEL-28 cells harboring BRAF V600E mutant measured after 48 hrs resazurin assay; type: functional, cell-based
Outline: (§2)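 SKMEL28 melanoma cells (BRAF V600E-dependent) exposed to a range of compound concentrations, no UV; growth measured after 48 h incubation. Dose–response curves give GI50, TGI (concentration giving total growth inhibition) and LC50; n = 4, error bars standard deviation.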

[13] = Half life of the compound in DMSO at 200 uM measured after irradiation of 226 W/m2 UV-light for 5 mins by HPLC analysis; type: physicochemical; conditions: DMSO solution under UV irradiation
SK-MEL-28 [14] = assay: Cytotoxicity against human SK-MEL-28 cells harboring BRAF V600E mutant at >30000 nM measured after 48 hrs by resazurin assay
[15] = Drug level in human SK-MEL-28 cells treated with dabrafenib at 100 uM followed by UV-light irradiation by DAPI-staining based fluorescence microscopic analysis; type: ADME, cell-based; conditions: sk-mel-28, 100 µM; outline: as §1
[16] = Drug level in DMEM treated with dabrafenib at 200 uM measured after irradiation of 226 W/m2 UV-light for 5 mins by HPLC analysis; type: physicochemical
[17] = Drug level assessed as compound formation in DMEM using 200 uM dabrafenib measured after daylight exposure for 1 day by HPLC analysis; type: physicochemical; conditions: 24 h
[18] = biological target: Serine/threonine-protein kinase B-raf (Homo sapiens, UniProt P15056, V600E); assay: Inhibition of recombinant human N-terminal GST-6His tagged BRAF V600E mutant (417 to 766 residues) expressed in baculovirus infected Sf9 cells preincubated with substrate followed by protein and ATP addition measured after 60 mins by scintillation counter method
[19] = Drug uptake in nucleus of human SK-MEL-28 cells at 100 uM by DAPI-staining based fluorescence microscopic analysis; type: ADME, cell-based; conditions: sk-mel-28, 100 µM
Outline: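 SKMEL28 cells incubated with compound at 100 µM and imaged for green autofluorescence by fluorescence microscopy at 60×. Nuclei counterstained with 1 µg/mL DAPI.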

[20] = Drug level assessed as compound formation in DMSO using 200 uM dabrafenib measured after daylight exposure for 1 day by HPLC analysis; type: physicochemical; conditions: 24 h
SK-MEL-28 [21] = assay: Cytostatic activity in human SK-MEL-28 cells harboring BRAF V600E mutant at 10 and 30000 nM measured after 48 hrs resazurin assay
[22] = Antiproliferative activity against human SK-MEL-28 cells harboring BRAF V600E mutant assessed as concentration required for total growth inhibition measured after 48 hrs resazurin assay; type: functional; conditions: SK-MEL-28, 48 h; outline: as §2
[23] = Drug level in DPBS treated with dabrafenib at 200 uM measured after irradiation of 1130 W/m2 UV-light for 15 mins by HPLC analysis; type: physicochemical; conditions: 0.25 h
[24] = Photostability of the compound in DMSO assessed as photolysis at 200 uM measured after irradiation of 1130 W/m2 UV-light for 15 mins by HPLC analysis; type: physicochemical; conditions: 0.25 h
[25] = Drug level in DMEM treated with dabrafenib at 200 uM measured after irradiation of 1130 W/m2 UV-light for 15 mins by HPLC analysis; type: physicochemical; conditions: 0.25 h
Outline: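 Parent drug dissolved in DMEM cell culture medium, irradiated at 1130 W/m2, then analysed by HPLC. Peak areas converted to concentrations with calibration curves (n = 4).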

Chain of Serine/threonine-protein kinase B-raf (P15056 2-766 V600E limits assumed): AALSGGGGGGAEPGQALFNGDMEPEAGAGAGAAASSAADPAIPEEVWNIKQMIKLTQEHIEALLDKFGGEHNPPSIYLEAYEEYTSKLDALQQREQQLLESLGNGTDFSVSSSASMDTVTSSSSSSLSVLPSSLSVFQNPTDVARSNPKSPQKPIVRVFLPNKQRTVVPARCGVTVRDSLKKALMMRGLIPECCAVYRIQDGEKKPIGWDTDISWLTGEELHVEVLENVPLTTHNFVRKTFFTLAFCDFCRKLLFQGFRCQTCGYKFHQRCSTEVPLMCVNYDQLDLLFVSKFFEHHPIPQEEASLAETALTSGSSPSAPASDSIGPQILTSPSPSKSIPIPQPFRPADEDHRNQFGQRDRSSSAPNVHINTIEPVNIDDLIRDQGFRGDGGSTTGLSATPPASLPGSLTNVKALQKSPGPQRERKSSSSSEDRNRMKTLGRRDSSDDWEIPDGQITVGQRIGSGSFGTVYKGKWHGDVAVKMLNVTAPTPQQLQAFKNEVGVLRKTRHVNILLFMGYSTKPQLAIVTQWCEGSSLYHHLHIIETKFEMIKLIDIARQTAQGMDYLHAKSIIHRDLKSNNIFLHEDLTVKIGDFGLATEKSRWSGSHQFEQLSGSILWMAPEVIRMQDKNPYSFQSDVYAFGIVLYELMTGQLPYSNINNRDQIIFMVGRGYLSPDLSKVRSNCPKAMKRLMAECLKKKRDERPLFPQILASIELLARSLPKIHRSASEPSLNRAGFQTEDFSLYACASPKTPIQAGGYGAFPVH

half-life at 200 µM [1]: 0.325 min | half-life at 200 µM [2]: 2.42 min | Stability [3]: Unstable | half-life at 200 µM [4]: 0.325 min | Drug metabolism [5]: Metabolite_Detected | Stability [6]: Stable | Stability [7]: Unstable | Stability [8]: Unstable | Stability [10]: Stable | half-life at 200 µM [13]: 1.08 min
Compound: CC(C)(C)c1nc(-c2cccc(NS(=O)(=O)c3c(F)cccc3F)c2F)c(-c2ccnc(N)n2)s1 [DABRAFENIB]
growth inhibition (GI) (SK-MEL-28 [9]): Active | Activity (SK-MEL-28 [11]): Active | growth inhibition (GI) (SK-MEL-28 [12]): Active

Compound: CC(C)(C)c1nc2c(s1)c1nc(N)ncc1c1ccc(NS(=O)(=O)c3c(F)cccc3F)c(F)c12
Activity (SK-MEL-28 [14]): Active | Drug metabolism [15]: Metabolite_Detected | Drug metabolism [16]: Metabolite_Detected | Drug metabolism [17]: Metabolite_Detected | growth inhibition (GI) (SK-MEL-28 [9]): Active | IC50 [18]: 280 nM | Drug uptake [19]: Active | Drug metabolism [20]: Metabolite_Detected | Activity (SK-MEL-28 [21]): Active | TGI [22]: 8.9 µM | Drug metabolism [23]: Metabolite_Detected | Stability [24]: Unstable | Drug metabolism [25]: Metabolite_Detected

Compound: CCCS(=O)(=O)Nc1ccc(F)c(C(=O)c2c[nH]c3ncc(-c4ccc(Cl)cc4)cc23)c1F [VEMURAFENIB]
growth inhibition (GI) (SK-MEL-28 [9]): Active | TGI [22]: 2 µM
